Source: PubChem
Hits are enriched below; roughly 2.4% of the tested compounds scored in any of these assays.
HNF4A DNA FP: change in binding of human HNF4A to DNA, primary screen, biochemical, fluorescence polarization, FITC-DNA. Hepatocyte nuclear factor 4-alpha (Homo sapiens), P41235. 1 h. activity change, % at 10 µM. 360,000 compounds, 0.3% hits. AID 1224865, 2016; in the data active = activity change above about 30%, passing the limit was not always enough
CSN deneddyl inh: inhibitors of CSN-mediated cullin deneddylation, primary screen, biochemical, fluorescence polarization, uHTS | COP9 signalosome complex subunit 5 (Homo sapiens), Q92905 | Purified CSN, SCF-Nedd8-OG deneddylation | inhibition, % at 12.5 µM | 360,000 compounds, 0.38% hits;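 active = pattern-corrected inhibition above about 35%, with an unprinted fluorescence ratio check between 0.5 and 1.5, limit read from the data, passing the limit was not always enough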
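Detection – fluorescence polarization · System – HEK293T-derived human Csn5 enzyme · Controls – substrate-only high control, full reaction low control · Timing – 90 min, room temperature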
PREPL inhibitor: PREPL enzyme inhibitors, primary screen, biochemical, fluorescence polarization | inhibition, % at 5.96 µM | 320,000 compounds, 0.68% hits | recombinant PREPL, fluorescence polarization activity-based probe; in the data active = inhibition above about 43%
Rpn11 block: Rpn11 (PSMD14) deubiquitinase inhibitors, primary screen, biochemical, fluorescence polarization, uHTS; 26S proteasome non-ATPase regulatory subunit 14 (Homo sapiens), O00487; human 26S proteasome, Ub4-pepOG fluorescence polarization; 20S core pre-blocked with epoxomicin; inhibition, % at 20 µM; 360,000 compounds, 0.59% hits;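 active = inhibition at 20 µM, scaled to each plate's controls, above about 33%, limit read from the data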
Tb MetRS inh: T. brucei MetRS inhibitors, primary screen, biochemical, luminescence | purified T. brucei MetRS, ATP depletion, Kinase-Glo luminescence | methionyl-tRNA synthetase (Trypanosoma brucei brucei) | inhibition, % at 11.9 µM | 360,000 compounds, 0.4% hits;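 active = inhibition above a per-plate cutoff of the control wells' mean inhibition plus 3 SD, cut at about 5.5% in these data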
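technique = Kinase-Glo luminescence, ATP depletion format | system = purified MetRS (methionyl-tRNA synthetase) enzyme from Trypanosoma brucei | timing = 15 min preincubation, 2 h reaction, all 25 °C | evaluation = percent inhibition versus plate control medians | dosing = single dose, 11.9 µM final nominal, 0.9% final DMSO | also added = substrates ATP, L-methionine and bulk Escherichia coli tRNA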
Neddyl block: inhibitors of cullin neddylation, primary screen, biochemical, TR-FRET, uHTS, NAE and Ubc12; inhibition, % at 25 µM; 360,000 compounds, 0.58% hits; NEDD8-conjugating enzyme Ubc12 (Homo sapiens) + NEDD8-activating enzyme E1 regulatory …; in the data active = inhibition above about 36%
Target sequence (P61081 whole entry, looked up): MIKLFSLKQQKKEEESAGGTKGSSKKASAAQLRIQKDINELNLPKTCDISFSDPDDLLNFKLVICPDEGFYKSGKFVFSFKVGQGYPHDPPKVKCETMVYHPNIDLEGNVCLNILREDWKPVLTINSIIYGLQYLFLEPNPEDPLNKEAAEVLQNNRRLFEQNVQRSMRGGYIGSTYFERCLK
Target sequence (Q13564 whole entry, looked up): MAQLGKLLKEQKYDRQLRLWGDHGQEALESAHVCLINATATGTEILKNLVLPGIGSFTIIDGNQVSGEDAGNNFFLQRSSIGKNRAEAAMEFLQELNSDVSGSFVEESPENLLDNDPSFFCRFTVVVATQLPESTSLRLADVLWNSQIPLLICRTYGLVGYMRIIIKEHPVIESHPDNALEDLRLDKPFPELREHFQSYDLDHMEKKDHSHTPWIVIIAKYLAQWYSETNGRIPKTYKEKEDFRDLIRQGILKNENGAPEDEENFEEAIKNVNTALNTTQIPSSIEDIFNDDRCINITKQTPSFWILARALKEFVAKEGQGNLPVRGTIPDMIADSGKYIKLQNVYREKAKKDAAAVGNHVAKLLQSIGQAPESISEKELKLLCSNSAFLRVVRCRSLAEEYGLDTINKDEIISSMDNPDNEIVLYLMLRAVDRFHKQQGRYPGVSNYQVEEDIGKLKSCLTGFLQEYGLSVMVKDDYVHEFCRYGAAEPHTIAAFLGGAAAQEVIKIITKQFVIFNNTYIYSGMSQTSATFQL
Rpn11 inh conf: Rpn11 (PSMD14) deubiquitinase inhibitors, confirmation, biochemical, fluorescence polarization, single concentration; shares compounds with Rpn11 block; 1,900 compounds, 29% hits; purified human 26S proteasome, Ub4-pepOG fluorescence polarization; proteasome pretreated with epoxomicin; inhibition, % at 20 µM
MMP-2 counter: MMP-2 enzyme inhibition, confirmation, counter-screen for RPN11 inhibitor project, biochemical, fluorescence, single concentration | shares compounds with Rpn11 block | recombinant MMP-2, FRET peptide cleavage fluorescence | inhibition, % at 20 µM | 1,900 compounds, 4% hits | AID 602330, 2012;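 note: human MMP-2 activated beforehand with APMA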
Thrombin inh: bovine thrombin protease inhibition, confirmation, counter-screen for Rpn11 inhibitor project, biochemical, fluorescence polarization, single concentration; inhibition, % at 20 µM; 1,900 compounds, 13% hits; shares compounds with Rpn11 block; AID 602333, 2012; bovine thrombin cleavage of Ub4-pepOG;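 active = mean inhibition at least 40% at 20 µM, or signal 3 deviations below plate average, so some actives read negative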
Each line names hits and unclear results; the compound was inactive in the other large screens (follow-up assays come after a bar, where shown). Cut-off read from the data, not from the text of the source, unless noted: active = inhibition above about 40%; inactive = the rest.

O=NN(CC(=O)NN=CC=Cc1ccccc1)CC(=O)NN=CC=Cc1ccccc1	Rpn11 block 72 (no result: PREPL inhibitor) | Rpn11 inh conf inactive | MMP-2 counter inactive | Thrombin inh inactive
COc1ccc2[nH]c3c(c2c1)CCN1C(=O)N([C@@H](C)C(=O)NCc2ccco2)C(=O)[C@]31C	none
CCOc1cc(C)nc(N2CCC(C(=O)NC3CC3)CC2)n1	none (no result: PREPL inhibitor)
Cc1ccccc1Nc1cccc2nonc12	Rpn11 block 40 | Rpn11 inh conf inactive | MMP-2 counter inactive | Thrombin inh inactive
CN(CC(=O)Nc1ccc(F)c(F)c1F)C(=O)CCc1nc2sc3c(c2c(=O)[nH]1)CCCC3	Rpn11 block 45.4 | Rpn11 inh conf 59.5 | MMP-2 counter inactive | Thrombin inh inactive
CCCCCCSc1cccc(-c2nc3ccc(C)cn3c2NC2CCCCC2)c1	none (not shown: Neddyl block)
Cc1ccc(-c2csc(Nc3ccc(S(N)(=O)=O)cc3)n2)o1	Rpn11 block 46 | Rpn11 inh conf inactive | MMP-2 counter inactive | Thrombin inh inactive
O=C(N/N=C/c1cc(Br)ccc1O)c1ccncc1	none
CCc1ccc(NC(=O)CCc2nc3sc4c(c3c(=O)[nH]2)CCCC4)cc1	Rpn11 block 40.2 | Rpn11 inh conf 55.4 | MMP-2 counter inactive | Thrombin inh inactive
COc1ccc(CCn2c(=N)c(C(=O)NC3CCCC3)cc3c(=O)n4ccccc4nc32)cc1OC	Rpn11 block 42.1 | Rpn11 inh conf inactive | MMP-2 counter inactive | Thrombin inh inactive
O=C(CN1C(=O)S/C(=C\c2ccc(-c3cc(C(=O)O)ccc3Cl)o2)C1=O)Nc1ccc2c(c1)OCO2	Rpn11 block 169 (no result: PREPL inhibitor) | Rpn11 inh conf inactive | MMP-2 counter inactive | Thrombin inh inactive
COc1cc(/C=C2\NC(=S)N(C)C2=O)ccc1O	Rpn11 block 73.1 | Rpn11 inh conf 54.4 | MMP-2 counter 49.1 | Thrombin inh 42.5
Cc1cc(C)c2nc(/N=C(\N)NC(=O)Nc3ccccc3)nc(C)c2c1	Rpn11 block 47 | Rpn11 inh conf inactive | MMP-2 counter inactive | Thrombin inh inactive
Cc1cccc(/C=N/c2sc3c(c2C#N)CCN(Cc2ccccc2)C3)c1O	Rpn11 block 50 | Rpn11 inh conf inactive | MMP-2 counter inactive | Thrombin inh inactive
CN1CCN(c2nc(-c3ccccn3)nc3ccccc23)CC1	none
CC(C)n1ncc2c(C(=O)Nc3ccc(S(N)(=O)=O)cc3)cc(C3CC3)nc21	CSN deneddyl inh 113, Rpn11 block 79 | Rpn11 inh conf 90 | MMP-2 counter inactive | Thrombin inh inactive
CCOC(=O)CSc1nc2sc3c(c2c(=O)n1-c1ccccc1)CCN(C(C)C)C3	none
CCOc1ccc(N=Nc2c(=O)[nH]n3c(=O)c4c([nH]c23)CCCC4)cc1	none
CCO[C@@H]1OC(C(=O)NCc2nc3ccccc3[nH]2)=C[C@H](C2CC2)[C@H]1CCCO	none
C[C@H](CO)N1C[C@H](C)[C@@H](CN(C)S(C)(=O)=O)Oc2c(NC(=O)Cc3ccccc3)cccc2C1=O	none
CCCCN(C)C(=O)C1CCCN(S(=O)(=O)c2ccc3c(c2)oc(=O)n3C)C1 (centres undefined)	none
Brc1cccc(-c2nc(-c3ccncc3)no2)c1	none
CCc1nc2c(OCCC3CCCCC3)cccn2c1N(C=O)Cc1ccccc1	none (no result: PREPL inhibitor)
Cc1c2c(=O)n(-c3nc4ccccc4s3)nc-2cc(O)n1Cc1ccccc1	Rpn11 block 41, Neddyl block 41 (no result: PREPL inhibitor) | Rpn11 inh conf inactive | MMP-2 counter inactive | Thrombin inh inactive
Cc1noc(NS(=O)(=O)c2ccc(NC(=O)c3cccc(S(=O)(=O)Nc4ccccc4F)c3)cc2)c1C	none
CN1C(=O)/C(=C/c2ccc(O)c([N+](=O)[O-])c2)NC1=S	none
Cc1cc(C)n(-c2nc3ccccc3s2)n1	none
C#CCN1C(=O)S/C(=C/c2cc(C)n(CC)c2C)C1=O	none
Cc1ccc2nc(NC(=O)c3ccc(-c4nc5ccccc5s4)s3)sc2c1	HNF4A DNA FP 69, CSN deneddyl inh 52, Rpn11 block 152 | Rpn11 inh conf inactive | MMP-2 counter inactive | Thrombin inh inactive
COc1cccc(/C=N/NC(=S)NC2CC3CC2C2C=CCC32)c1O (centres undefined)	none
CCOC(=O)C1CCN(C(=O)CCc2nc3sc4c(c3c(=O)[nH]2)CCCC4)CC1	Rpn11 block 41.0 | Rpn11 inh conf 66.8 | MMP-2 counter inactive | Thrombin inh 46.5
CCOc1ccc(/C=C2\SC(=S)N(CCC(=O)Nc3ccc(C(=O)O)cc3)C2=O)cc1	Rpn11 block 44 | Rpn11 inh conf inactive | MMP-2 counter inactive | Thrombin inh inactive
CC[C@@H](C)[C@@H]1CN([C@@H](CN2CCC[C@H]2CN2C(N)=NC[C@H]2CC(C)C)C(C)C)C(=N)N1CCCC1CCCC1	none
N#Cc1c(C(F)(F)F)cc(-c2ccco2)nc1SCc1ccncc1	Rpn11 block 54 | Rpn11 inh conf inactive | MMP-2 counter inactive | Thrombin inh inactive
Cc1ccccc1Sc1ccc(N)cn1	HNF4A DNA FP 71.6, Rpn11 block 59.8 | Rpn11 inh conf inactive | MMP-2 counter inactive | Thrombin inh inactive
Cc1ccc(-c2c(C)c(-c3ccc(F)cc3)nc(N)c2C#N)o1	Rpn11 block 42 (not shown: Neddyl block) | Rpn11 inh conf inactive | MMP-2 counter inactive | Thrombin inh inactive
CCCOc1ccc(/C=C2\SC(=S)N(CC3CCCO3)C2=O)cc1 (centres undefined)	none
Cc1cccn2c(=O)c3cc(C(=O)NC4CCCC4)c(=N)n(C4CCCC4)c3nc12	Rpn11 block 134.4 | Rpn11 inh conf inactive | MMP-2 counter inactive | Thrombin inh inactive
Nc1nc(SCc2ccc(Br)cc2)c2ncn(C3OC(CO)C(O)C3O)c2n1 (centres undefined)	none (no result: PREPL inhibitor)
